Results on 14 compounds are retold here after ChEMBL document CHEMBL1134464, “Synthesis, antimalarial activity, biomimetic iron(II) chemistry, and in vivo metabolism of novel, potent C-10-phenoxy derivatives of dihydroartemisinin” (J Med Chem, 2001).

Assay [1] has as its system Plasmodium falciparum. The assay can be described thus: In vitro antimalarial activity against chloroquine-sensitive Plasmodium falciparum HB3. In kind it is functional, organism-based. The procedure, abridged:
(§1)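 48-h [3H]hypoxanthine incorporation assay on P. falciparum cultured in human erythrocytes in RPMI 1640 with 25 mM HEPES, 32 mM NaHCO3 and 10% human serum, gassed 3% O2/4% CO2/93% N2. Assay at 2% parasitemia and 0.5% hematocrit, with DMSO stocks diluted in medium, run in triplicate. 0.5 μCi hypoxanthine added after 24 h at 37 °C, then 24 h more. IC50 interpolated from probit of log dose–response.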

The test system of assay [2] is Plasmodium falciparum. The experiment in a line: In vitro antimalarial activity against chloroquine-resistant Plasmodium falciparum K1. In kind it is functional, organism-based. The procedure, abridged: as §1
In assay [3] the test system is Mus musculus. The assay can be described thus: In vivo antimalarial activity against Plasmodium berghei when administered perorally. In kind it is functional. The settings on record: po.
Assay [4] has as its system Mus musculus. The experiment in a line: In vivo antimalarial activity against Plasmodium yoelii when administered subcutaneously. In kind it is functional. The note with it: sc.
Another assay has as its system Plasmodium yoelii. The experiment in a line: In vivo antimalarial activity against Plasmodium yoelii when administered subcutaneously. The settings on record: Mus musculus, sc.
For assay [5], the system named is Mus musculus. The assay can be described thus: In vivo antimalarial activity against Plasmodium berghei. In kind it is functional.
A further assay relates to Plasmodium berghei. The assay can be described thus: In vivo antimalarial activity against Plasmodium berghei.

For the compound `Cc1ccc(O[C@@H]2O[C@@H]3OC4(C)CC[C@H]5[C@H](C)CC[C@@H]([C@H]2C)[C@@]35OO4)cc1` (single isomer, unassigned), the IC50 with Plasmodium falciparum [1] came out at 2.87 nM; in the assay on Plasmodium falciparum [2], 3.18 nM.

For the compound `C[C@H]1[C@@H](Oc2ccc(F)cc2)O[C@@H]2OC3(C)CC[C@H]4[C@H](C)CC[C@@H]1[C@@]24OO3` (single isomer, unassigned), the results for the 50% inhibitory concentration (IC50) in the assay on Plasmodium falciparum [1] and with Plasmodium falciparum [2] were 2.88 nM and 4.58 nM, respectively.

On to `C[C@H]1[C@H](OC(=O)CCC(=O)[O-])O[C@@H]2O[C@@]3(C)CC[C@H]4[C@H](C)CC[C@@H]1[C@@]24OO3.[Na+]` [SODIUM ARESUNATE], for which the ED50 in the assay on Mus musculus [3] came out at 4 mg/kg; in the assay on Plasmodium yoelii it was 3.6 mg/kg. Besides, the values for the ED90 with Mus musculus [3] and in the assay on Mus musculus [4] were 13 mg/kg and 13.5 mg/kg, respectively.

Compound `COc1ccc(O[C@H]2O[C@@H]3OC4(C)CC[C@H]5[C@H](C)CC[C@@H]([C@H]2C)[C@@]35OO4)cc1` (single isomer, unassigned) had an IC50 with Plasmodium falciparum [2] of 4.58 nM.

Compound `CO[C@H]1O[C@@H]2O[C@@]3(C)CC[C@H]4[C@H](C)CC[C@@H]([C@H]1C)[C@@]24OO3` [ARTEMETHER] came in with an ED50 in the assay on Mus musculus [5] of 6.02 mg/kg. Further, the IC50 in the assay with Plasmodium falciparum [1] was found to be 3.42 nM; in the assay on Plasmodium falciparum [2] it was 4.55 nM.

`Cc1ccc(O[C@H]2O[C@@H]3OC4(C)CC[C@H]5[C@H](C)CC[C@@H]([C@H]2C)[C@@]35OO4)cc1` (single isomer, unassigned): the results for the concentration for half-maximal inhibition (IC50) in the assay with Plasmodium falciparum [1] and in the assay with Plasmodium falciparum [2] were 3.24 nM and 3.92 nM, respectively.

As for `C[C@H]1[C@@H](Oc2ccc(C(F)(F)F)cc2)O[C@@H]2OC3(C)CC[C@H]4[C@H](C)CC[C@@H]1[C@@]24OO3` (single isomer, unassigned), the ED50 in the assay with Mus musculus [3] was found to be 2.7 mg/kg; in the assay on Mus musculus [5], 2.12 mg/kg; in the assay on Plasmodium yoelii, 2.2 mg/kg. In addition, the ED90 in the assay on Mus musculus [3] came to 5.4 mg/kg; in the assay on Mus musculus [4], 3.1 mg/kg. The results for the IC50 in the assay with Plasmodium falciparum [1] and in the assay with Plasmodium falciparum [2] were 3.9 nM and 5.29 nM, respectively.

As to `C[C@H]1[C@H](Oc2ccc(F)cc2)O[C@@H]2OC3(C)CC[C@H]4[C@H](C)CC[C@@H]1[C@@]24OO3` (single isomer, unassigned), the IC50 turned out to be 4.04 nM with Plasmodium falciparum [1] and 5.7 nM with Plasmodium falciparum [2].

Regarding `C[C@H]1[C@H](Oc2ccccc2)O[C@@H]2OC3(C)CC[C@H]4[C@H](C)CC[C@@H]1[C@@]24OO3` (single isomer, unassigned), the IC50 in the assay on Plasmodium falciparum [1] stood at 2.61 nM; with Plasmodium falciparum [2], 2.97 nM.

Turning to `C[C@H]1[C@H](Oc2ccc(C(F)(F)F)cc2)O[C@@H]2OC3(C)CC[C@H]4[C@H](C)CC[C@@H]1[C@@]24OO3` (single isomer, unassigned), the IC50 with Plasmodium falciparum [1] came to 3.42 nM; with Plasmodium falciparum [2], 4.62 nM.

Turning to `C[C@@H]1CC[C@H]2[C@@H](C)C(=O)O[C@@H]3O[C@@]4(C)CC[C@@H]1[C@]32OO4` [ARTEMISININ], the IC50 with Plasmodium falciparum [1] came out at 9.67 nM; with Plasmodium falciparum [2], 11.2 nM.

For `C[C@H]1[C@@H](O)O[C@@H]2O[C@@]3(C)CC[C@H]4[C@H](C)CC[C@@H]1[C@@]24OO3` [ARTENIMOL], in the assay with Plasmodium berghei, the ED50 stood at 1.95 mg/kg.

On to `COc1ccc(O[C@@H]2O[C@@H]3OC4(C)CC[C@H]5[C@H](C)CC[C@@H]([C@H]2C)[C@@]35OO4)cc1` (single isomer, unassigned), for which the IC50 in the assay on Plasmodium falciparum [1] was determined as 3.32 nM; in the assay on Plasmodium falciparum [2], 3.86 nM.

In the assay on Mus musculus [5], `C[C@H]1[C@@H](Oc2ccccc2)O[C@@H]2OC3(C)CC[C@H]4[C@H](C)CC[C@@H]1[C@@]24OO3` (single isomer, unassigned) had a 50% effective dose (ED50) of 3.09 mg/kg. In addition, the IC50 with Plasmodium falciparum [1] was determined as 3.24 nM; with Plasmodium falciparum [2], 3.66 nM.

The term IC50 denotes the point on the concentration scale where inhibition reaches its midpoint. The ED50 is the dose at which the effect has come halfway, by size or by number of responders.
